How the values were obtained:
Format in all cases: functional
[1] = tested on: A498; test: Growth inhibition of human A498 cells incubated for 48 hrs by sulforhodamine B assay; conditions: for CC50: read-out: LC50 (the source's name)
How it was run: (§1)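 NCI Developmental Therapeutics Program NCI60 panel. Compounds that were active in the 10 µM one-dose screen went on to dose–response testing. Growth at each concentration is expressed relative to untreated control (100%). GI50 (concentration giving 50% of maximal inhibition of proliferation) and TGI (concentration giving total growth inhibition) were derived from the curves.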

[2] = tested on: PC-3; test: Growth inhibition of human PC-3 cells assessed as cell growth at 0.1 uM incubated for 48 hrs by sulforhodamine B assay relative to control; conditions: read-out: Activity
[3] = tested on: SF-295; test: Growth inhibition of human SF-295 cells incubated for 48 hrs by sulforhodamine B assay
How it was run: (§2)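 NCI DTP 60-line human tumour panel. Dose-response curves were run only for ligands active in the initial 10 µM screen. GI50 (concentration giving 50% of maximal inhibition of proliferation) and TGI (concentration giving total growth inhibition) were derived from these curves.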

[4] = tested on: A498; test: Growth inhibition of human A498 cells assessed as cell growth at 0.01 uM incubated for 48 hrs by sulforhodamine B assay relative to control; conditions: read-out: Activity; how it was run: as §1
[5] = tested on: OVCAR-8; test: Growth inhibition of human OVCAR-8 cells assessed as cell growth at 0.1 uM incubated for 48 hrs by sulforhodamine B assay relative to control; conditions: read-out: Activity
[6] = tested on: TK-10; test: Growth inhibition of human TK-10 cells assessed as cell growth at 100 uM incubated for 48 hrs by sulforhodamine B assay relative to control; conditions: read-out: Activity
[7] = tested on: SF-539; test: Growth inhibition of human SF-539 cells incubated for 48 hrs by sulforhodamine B assay; conditions: for CC50: read-out: LC50 (the source's name); how it was run: as §2
[8] = tested on: LOX IMVI; test: Growth inhibition of human LOX IMVI cells assessed as cell growth at 0.1 uM incubated for 48 hrs by sulforhodamine B assay relative to control; conditions: read-out: Activity
[9] = tested on: NCI-H322M; test: Growth inhibition of human NCI-H322M cells assessed as cell growth at 100 uM incubated for 48 hrs by sulforhodamine B assay relative to control; conditions: read-out: Activity
[10] = tested on: NCI-H522; test: Growth inhibition of human NCI-H522 cells assessed as cell growth at 1 uM incubated for 48 hrs by sulforhodamine B assay relative to control; conditions: read-out: Activity
[11] = tested on: SK-OV-3; test: Growth inhibition of human SK-OV-3 cells assessed as cell growth at 0.01 uM incubated for 48 hrs by sulforhodamine B assay relative to control; conditions: read-out: Activity
[12] = tested on: HCC 2998; test: Growth inhibition of human HCC 2998 cells assessed as cell growth at 100 uM incubated for 48 hrs by sulforhodamine B assay relative to control; conditions: read-out: Activity; how it was run: as §1
[13] = tested on: UO-31; test: Growth inhibition of human UO-31 cells assessed as cell growth at 0.01 uM incubated for 48 hrs by sulforhodamine B assay relative to control; conditions: read-out: Activity
[14] = tested on: HOP-62; test: Growth inhibition of human HOP-62 cells assessed as cell growth at 1 uM incubated for 48 hrs by sulforhodamine B assay relative to control; conditions: read-out: Activity
[15] = tested on: SF-539; test: Growth inhibition of human SF-539 cells assessed as cell growth at 100 uM incubated for 48 hrs by sulforhodamine B assay relative to control; conditions: read-out: Activity
[16] = tested on: T47D; test: Growth inhibition of human T47D cells assessed as cell growth at 0.1 uM incubated for 48 hrs by sulforhodamine B assay relative to control; conditions: read-out: Activity
[17] = tested on: M14; test: Growth inhibition of human M14 cells assessed as cell growth at 0.1 uM incubated for 48 hrs by sulforhodamine B assay relative to control; conditions: read-out: Activity
[18] = tested on: UACC-257; test: Growth inhibition of human UACC-257 cells assessed as cell growth at 0.01 uM incubated for 48 hrs by sulforhodamine B assay relative to control; conditions: read-out: Activity
[19] = tested on: MOLT-4; test: Growth inhibition of human MOLT-4 cells assessed as cell growth at 0.1 uM incubated for 48 hrs by sulforhodamine B assay relative to control; conditions: read-out: Activity
[20] = tested on: NCI-H322M; test: Growth inhibition of human NCI-H322M cells assessed as cell growth at 1 uM incubated for 48 hrs by sulforhodamine B assay relative to control; conditions: read-out: Activity
[21] = tested on: U-251; test: Growth inhibition of human U-251 cells assessed as cell growth at 100 uM incubated for 48 hrs by sulforhodamine B assay relative to control; conditions: read-out: Activity
[22] = tested on: SK-MEL-2; test: Growth inhibition of human SK-MEL-2 cells assessed as cell growth at 0.01 uM incubated for 48 hrs by sulforhodamine B assay relative to control; conditions: read-out: Activity
[23] = tested on: RPMI-8226; test: Growth inhibition of human RPMI-8226 cells assessed as cell growth at 0.01 uM incubated for 48 hrs by sulforhodamine B assay relative to control; conditions: read-out: Activity
[24] = tested on: RXF 393; test: Growth inhibition of human RXF 393 cells assessed as cell growth at 0.1 uM incubated for 48 hrs by sulforhodamine B assay relative to control; conditions: read-out: Activity
[25] = tested on: SW-620; test: Growth inhibition of human SW-620 cells incubated for 48 hrs by sulforhodamine B assay; how it was run: as §2
[26] = tested on: MCF7; test: Growth inhibition of human MCF7 cells incubated for 48 hrs by sulforhodamine B assay; conditions: for CC50: read-out: LC50 (the source's name)
How it was run: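 NCI60 panel at the NCI Developmental Therapeutics Program. Only compounds active in the 10 µM screen went to dose-response testing. GI50, the concentration giving 50% of maximal inhibition of proliferation, and TGI, the concentration giving total growth inhibition, were derived from the dose-response curves.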

[27] = tested on: MDA-MB-468; test: Growth inhibition of human MDA-MB-468 cells assessed as cell growth at 0.01 uM incubated for 48 hrs by sulforhodamine B assay relative to control; conditions: read-out: Activity
[28] = tested on: Hs-578T; test: Growth inhibition of human Hs-578T cells assessed as cell growth at 0.1 uM incubated for 48 hrs by sulforhodamine B assay relative to control; conditions: read-out: Activity
[29] = tested on: COLO 205; test: Growth inhibition of human COLO 205 cells assessed as cell growth at 1 uM incubated for 48 hrs by sulforhodamine B assay relative to control; conditions: read-out: Activity; how it was run: as §1
[30] = tested on: MCF7; test: Growth inhibition of human MCF7 cells assessed as cell growth at 1 uM incubated for 48 hrs by sulforhodamine B assay relative to control; conditions: read-out: Activity
[31] = tested on: MDA-MB-435; test: Growth inhibition of human MDA-MB-435 cells assessed as cell growth at 100 uM incubated for 48 hrs by sulforhodamine B assay relative to control; conditions: read-out: Activity
[32] = tested on: NCI-H460; test: Growth inhibition of human NCI-H460 cells assessed as cell growth at 1 uM incubated for 48 hrs by sulforhodamine B assay relative to control; conditions: read-out: Activity
[33] = tested on: RXF 393; test: Growth inhibition of human RXF 393 cells assessed as cell growth at 0.01 uM incubated for 48 hrs by sulforhodamine B assay relative to control; conditions: read-out: Activity
[34] = tested on: A549; test: Growth inhibition of human A549/ATCC cells assessed as cell growth at 0.01 uM incubated for 48 hrs by sulforhodamine B assay relative to control; conditions: read-out: Activity; how it was run: as §1
[35] = tested on: SK-MEL-2; test: Growth inhibition of human SK-MEL-2 cells assessed as cell growth at 0.1 uM incubated for 48 hrs by sulforhodamine B assay relative to control; conditions: read-out: Activity

COc1cccc(NC(=O)c2sc3nc4c(cc3c2N)CN(Cc2ccccc2)CC4)c1
GI50 [1]: 3.82 µM
TGI [1]: 24.4 µM
CC50 [1]: > 100 µM
growth at 0.1 µM [2]: 88%
GI50 [3]: 3.05 µM
LC50 (concentration killing 50% of cells) [3]: 94.3 µM
TGI [3]: 19.4 µM
growth at 0.01 µM [4]: 94%
growth at 0.1 µM [5]: 100%
growth at 100 µM [6]: -55%
GI50 [7]: 1.99 µM
TGI [7]: 6.56 µM
CC50 [7]: 36.4 µM
growth at 0.1 µM [8]: 102%
growth at 100 µM [9]: 18%
growth at 1 µM [10]: 74%
growth at 0.01 µM [11]: 92%
growth at 100 µM [12]: 9%
growth at 0.01 µM [13]: 92%
growth at 1 µM [14]: 74%
growth at 100 µM [15]: -75%
growth at 0.1 µM [16]: 94%
growth at 0.1 µM [17]: 95%
growth at 0.01 µM [18]: 94%
growth at 0.1 µM [19]: 104%
growth at 1 µM [20]: 83%
growth at 100 µM [21]: -54%
growth at 0.01 µM [22]: 106%
growth at 0.01 µM [23]: 98%
growth at 0.1 µM [24]: 95%
GI50 [25]: 1.85 µM
LC50 (concentration killing 50% of cells) [25]: > 100 µM
TGI [25]: 72.2 µM
GI50 [26]: 0.62 µM
TGI [26]: > 100 µM
CC50 [26]: > 100 µM
growth at 0.01 µM [27]: 92%
growth at 0.1 µM [28]: 92%
growth at 1 µM [29]: 92%
growth at 1 µM [30]: 40%
growth at 100 µM [31]: -74%
growth at 1 µM [32]: 92%
growth at 0.01 µM [33]: 97%
growth at 0.01 µM [34]: 96%
growth at 0.1 µM [35]: 112%

Cc1cc(C)c(NC(=O)c2sc3nc4c(cc3c2N)CN(Cc2ccccc2)CC4)c(C)c1
GI50 [1]: 1.31 µM
TGI [1]: 7.71 µM
CC50 [1]: > 100 µM
growth at 0.1 µM [2]: 93%
GI50 [3]: 1.89 µM
LC50 (concentration killing 50% of cells) [3]: > 100 µM
TGI [3]: 64.7 µM
growth at 0.01 µM [4]: 87%
growth at 0.1 µM [5]: 97%
growth at 100 µM [6]: 5%
GI50 [7]: 2.44 µM
TGI [7]: 7.79 µM
CC50 [7]: > 100 µM
growth at 0.1 µM [8]: 105%
growth at 100 µM [9]: 39%
growth at 1 µM [10]: 66%
growth at 0.01 µM [11]: 92%
growth at 100 µM [12]: -21%
growth at 0.01 µM [13]: 91%
growth at 1 µM [14]: 81%
growth at 100 µM [15]: -45%
growth at 0.1 µM [16]: 93%
growth at 0.1 µM [17]: 94%
growth at 0.01 µM [18]: 94%
growth at 0.1 µM [19]: 98%
growth at 1 µM [20]: 102%
growth at 100 µM [21]: -43%
growth at 0.01 µM [22]: 108%
growth at 0.01 µM [23]: 101%
growth at 0.1 µM [24]: 89%
GI50 [25]: 2.6 µM
LC50 (concentration killing 50% of cells) [25]: > 100 µM
TGI [25]: 17.1 µM
GI50 [26]: 1.61 µM
TGI [26]: 32.2 µM
CC50 [26]: > 100 µM
growth at 0.01 µM [27]: 99%
growth at 0.1 µM [28]: 91%
growth at 1 µM [29]: 95%
growth at 1 µM [30]: 61%
growth at 100 µM [31]: -58%
growth at 1 µM [32]: 96%
growth at 0.01 µM [33]: 92%
growth at 0.01 µM [34]: 96%
growth at 0.1 µM [35]: 113%

Nc1c(C(=O)Nc2ccccc2)sc2nc3c(cc12)CN(Cc1ccccc1)CC3
GI50 [1]: 1.78 µM
CC50 [1]: > 100 µM
growth at 0.1 µM [2]: 91%
GI50 [3]: 5.45 µM
LC50 (concentration killing 50% of cells) [3]: > 100 µM
TGI [3]: > 100 µM
growth at 0.01 µM [4]: 91%
growth at 0.1 µM [5]: 101%
growth at 100 µM [6]: -7%
GI50 [7]: 2.78 µM
TGI [7]: > 100 µM
CC50 [7]: > 100 µM
growth at 0.1 µM [8]: 102%
growth at 100 µM [9]: 59%
growth at 1 µM [10]: 91%
growth at 0.01 µM [11]: 97%
growth at 100 µM [12]: 47%
growth at 0.01 µM [13]: 80%
growth at 1 µM [14]: 88%
growth at 100 µM [15]: 11%
growth at 0.1 µM [16]: 79%
growth at 0.1 µM [17]: 91%
growth at 0.01 µM [18]: 93%
growth at 0.1 µM [19]: 95%
growth at 1 µM [20]: 91%
growth at 100 µM [21]: 12%
growth at 0.01 µM [22]: 96%
growth at 0.01 µM [23]: 97%
growth at 0.1 µM [24]: 94%
GI50 [25]: 20.8 µM
LC50 (concentration killing 50% of cells) [25]: > 100 µM
TGI [25]: > 100 µM
GI50 [26]: 12.1 µM
TGI [26]: > 100 µM
CC50 [26]: > 100 µM
growth at 0.01 µM [27]: 96%
growth at 0.1 µM [28]: 92%
growth at 1 µM [29]: 93%
growth at 1 µM [30]: 82%
growth at 100 µM [31]: -6%
growth at 1 µM [32]: 91%
growth at 0.01 µM [33]: 96%
growth at 0.01 µM [34]: 98%
growth at 0.1 µM [35]: 95%

From ChEMBL document CHEMBL4715736, “Identification of anticancer agents based on the thieno[2,3-b]pyridine and 1H-pyrazole molecular scaffolds” (2016)
